# Only a selection was taken, and hits are over-represented in it overall.
# Calb FLC = C. albicans growth inhibition with fluconazole, primary screen, CaCi-2 strain, Alamar Blue fluorescence; growth inhibition, % (test concentration not listed); 300,000 compounds, 0.57% hits; C. albicans CaCi-2 (fluconazole-resistant clinical isolate) + fluconazole, 48 h;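 active = growth inhibition above about 58% in most replicates, limit read from the data, passing the limit was not always enough; inconclusive = exactly half the replicates above a set limit; inactive = most replicates below a set limit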;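 also: all wells also contain fluconazole at 8 µg/ml as a sub-toxic cotreatment; 0% = median of DMSO wells and 100% = median of geldanamycin control wells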
# NALP1 yeast inh = NALP1 inflammasome inhibitors in reconstituted yeast, colorimetric, S. cerevisiae, triplicate retest; S. cerevisiae NALP1/ASC/caspase-1 growth, X-gal OD620, 72 h; inhibition, % at 10 µM; 280,000 compounds, 0.61% hits; in the data active = inhibition mostly above about 24%, no sharp cut-off; inactive = mostly below about 32%
# NLRP3 yeast inh = NALP3 inflammasome inhibitors in reconstituted yeast, primary screen, luminescence, uHTS. Yeast reconstituted NLRP3/ASC/caspase-1, beta-gal luminescence, 24 h. AID 2825, 2010. 330,000 compounds, 0.39% hits. inhibition, % at 10 µM;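 active = inhibition of 50% or more; inactive = inhibition below 50%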;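 also: plate controls were induced DMSO wells for no effect and uninduced yeast grown without galactose for full effect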
# PolyA inh = polyadenylation inhibitors in yeast reporter cells, primary screen, luminescence, S. cerevisiae | S. cerevisiae SKY197-pL101 polyadenylation reporter, beta-gal luminescence; efflux-impaired pdr1/pdr3 knockout yeast; score 100 = 6 SD above DMSO | activity score, % at 12 µM | 300,000 compounds, 0.02% hits | AID 1875, 2009;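 active = lowest replicate activity score at least 50, where 100 means six control SD above control mean; inconclusive = lowest score under 50 but half or more replicates reach 50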;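 also: yeast exposed to compound for 9 h at 30 °C; higher score means more reporter readthrough which indicates perturbed polyadenylation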
# Lmaj promast = Leishmania major promastigote growth inhibition, primary screen | Leishmania major promastigotes, resazurin fluorescence viability | inhibition, % at 10 µM | 200,000 compounds, 9% hits | AID 1063, 2008; in the data active = inhibition above about 50%;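 also: promastigotes grown with compound for 44 hours at 28 °C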
# T cruzi inh = inhibitors of intracellular T. cruzi growth, primary screen, luminescence, NIH3T3 host cells; AID 1885, 2009; T. cruzi beta-gal in NIH3T3, 90 h; 300,000 compounds, 1.4% hits; inhibition, % (test concentration not listed);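 active = mean inhibition across valid replicates above about 55%, limit read from the data; inconclusive = mean below that limit but half or more replicates reach it; inactive = mean below it, under half of replicates reach it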;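 also: signal also drops with host cell toxicity which is not excluded here; 0% = plate median of DMSO wells and 100% = zero luminescence signal; higher percent means less beta-gal luminescence so fewer parasites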
#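 assay system = mouse NIH/3T3 fibroblasts infected with β-gal-expressing T. cruzi Tulahuen C4 | input = 5,000 NIH/3T3 host cells per well | buffer or medium = DMEM plus 2% FBS | timing = 3 h host attachment, then at least 90 h co-culture | measured by = GalScreen luminescence, 60 min | evaluation = luminescence reflecting intracellular parasite burden, expressed as percent inhibition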
# * hit, by the source's call; ? = inconclusive; . = no result shown.
SMILES,Calb FLC,NALP1 yeast inh,NLRP3 yeast inh,PolyA inh,Lmaj promast,T cruzi inh
OC(CNCCc1ccc(C(F)(F)F)cc1)COc1cccc2ccccc12 (configuration not stated),-7,103*,28,-1,97*,60*
CCCC(NC(=O)CCc1c(C)c2cc3c4c(oc3c(C)c2oc1=O)CCCC4)C(=O)O (configuration not stated),3,10,16,-20,.,3
COc1ccc(-n2nc([N+](=O)[O-])c(=NCCC3=CCCCC3)n2O)cc1,3,8,-21,-11,82*,91*
Cc1cccc2sc(N(CCCN(C)C)C(=O)c3sc4ccccc4c3Cl)nc12,.,54*,23,.,21,.
Cc1csc(NC(=O)c2nc3nc(C)cc(C)n3n2)n1,42,23,5,4,77*,-10
O=C1/C(=C\c2ccc([N+](=O)[O-])cc2)CCc2ccccc21,-24,33,21,-12,4,9
CC1CCCN(CCCNC(=O)c2cc3c(Cl)nc4ccccc4c3s2)C1 (configuration not stated),-24,6,21,-4,100*,77*
Cc1ccc(CSC2=NCCN2S(=O)(=O)c2ccccc2)cc1,28,-1,26,-26,100*,40
CC(=O)Nc1ccc(S(=O)(=O)NCCCN2CCN(Cc3ccccc3)CC2)cc1Cl,1,.,27,8,.,.
COc1ccc(OC)c(Nc2c3c(nc4ccccc24)CCC3)c1,7,39,-3,-1,.,59*
COc1ccc(-c2cc(C(F)F)n3ncc(C(=O)N4CCN(C)CC4)c3n2)cc1,0,-62,5,6,98*,5
Cc1cc(Cl)c(OCCCN(C)C)c(Br)c1,2,30,15,7,79*,52
N=c1c2c(n(Cc3ccc(F)cc3)c3c1CCC3)CCC2,17,-4,14,14,100*,51
CCC(C(=O)OCC(=O)N(CCOC)c1c(N)n(Cc2ccccc2)c(=O)[nH]c1=O)c1ccccc1 (configuration not stated),1,33*,13,4,.,-1
COc1ccc(S(=O)(=O)Nc2cccc3c2O[C@H](CN(C)C(=O)Nc2ccc4c(c2)OCO4)[C@@H](C)CN([C@H](C)CO)C3=O)cc1,.,.,-5,.,.,.
CCS(=O)(=O)N1CCN(CC2CC3C=CC2C3)CC1 (configuration not stated),?,-5,0,7,93*,6
CCOC(=O)C1=C(C)Nc2sc(C(=O)c3ccc(C)cc3)c(N)c2C1c1ccc(C(=O)OC)cc1 (configuration not stated),-7,36,11,-3,81*,11
CCCCc1ccc(NC(=S)N2CCC(O)CC2)cc1,26,16,9,9,-7,-12
OCC1(Cc2ccccc2C(F)(F)F)CCN(Cc2ccccc2)CC1,-6,9,14,-8,81*,14
Cc1cccc(CN(C)CCc2ccccn2)c1,17,8,0,17,-5,61*
CCS(=O)(=O)c1cc([N+](=O)[O-])c(Sc2ccccc2NC(C)=O)s1,13,.,-27,-4,.,23
COc1ccc(NC(C)c2ccccc2)cc1 (configuration not stated),3,7,.,-26,6,-8
COc1cc(C(=O)N2CCc3ccccc32)c([N+](=O)[O-])cc1OC,1,15,-11,20,.,4
O=C(CSc1nc2ccccc2c(=O)n1-c1cccc(C(F)(F)F)c1)NC1CC1,-4,-4,5,-8,-3,2
O=C(NCCCn1ccnc1)NC(C(F)(F)F)C(F)(F)F,-21,2,5,-4,-8,-3
O=C(/C=C/c1ccc(O)c(O)c1)c1ccccc1O,-11,-18,14,4,.,-17
O=C(CCN1C(=O)/C(=C/c2cccs2)SC1=S)N1CCCCC1,5,17,24,9,.,3
CCN(CC)CCCNc1nc(-c2ccccc2)nc2ccccc12,-28,36,18,2,72*,11

# Source: PubChem BioAssay
